Experimental data as given in ChEMBL document CHEMBL1629684, “Effects of ravuconazole treatment on parasite load and immune response in dogs experimentally infected with Trypanosoma cruzi” (Antimicrob Agents Chemother, 2010).
Active and inactive are the calls of the source.

How the values were obtained:
[1] = test system: Trypanosoma cruzi; test: Antitrypanosomal activity against Trypanosoma cruzi Y infected in mongrel dog assessed as reduction in parasite-induced intrafascicular collagen deposition at 7 mg/kg, po BID after 180 days […]; format: functional, organism-based; parameters: dose 7 mg/kg
[2] = test system: Trypanosoma cruzi; test: Antitrypanosomal activity against Trypanosoma cruzi Berenice-78 infected in mongrel dog assessed as reduction in parasite-induced intrafascicular collagen deposition in right atrium at 7 mg/kg, po BID after 180 days […]; format: functional, organism-based; parameters: dose 7 mg/kg; conditions: Cardiac atrium
[3] = Half life in mongrel dog; format: ADME, organism-based, Canis lupus familiaris; conditions: in vivo
[4] = test system: Canis familiaris; test: Immunostimulatory activity in mongrel dog infected with Trypanosoma cruzi Berenice-78 assessed as reduction in IL10 production in right atrium at 12 mg/kg, po BID after 180 days by semiquantitative RT-PCR; format: functional, organism-based; parameters: dose 12 mg/kg; conditions: Canis lupus familiaris, Cardiac atrium
Summary of the method: (§1)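 Dogs were euthanized 6 months after the end of treatment. RNA was extracted from the right atrium with acid guanidinium thiocyanate-phenol-chloroform. One microgram was DNase treated and reverse transcribed with oligo(dT) for 1 h at 42°C. IFN-γ or IL-10 cDNA was amplified with 1.5 mM MgCl2: 94°C 5 min, n cycles of 94/57/72°C, final extension 72°C 6 min. Expression was scored semiquantitatively against infected untreated and noninfected dogs.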

[5] = test system: Canis familiaris; test: Immunostimulatory activity in mongrel dog infected with Trypanosoma cruzi Berenice-78 assessed as reduction in INFgamma production in right atrium at 7 mg/kg, po BID after 180 days by semiquantitative RT-PCR; format: functional, organism-based; parameters: dose 7 mg/kg; conditions: Canis lupus familiaris, Cardiac atrium; summary of the method: as §1
[6] = Half life in human; format: ADME, organism-based; conditions: in vivo
[7] = test system: Canis familiaris; test: Toxicity in mongrel dog infected with Trypanosoma cruzi Y assessed as weight loss at 12 mg/kg, po BID for 90 days started 12 to 22 days postinfection measured after 6 months; format: organism-based, Canis lupus familiaris; parameters: dose 12 mg/kg, route oral; conditions: in vivo, 4383 h
Summary of the method: (§2)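 Body weight gain, in kg, was recorded for infected dogs 1 day and 6 months after the end of oral b.i.d. treatment. Treated animals were compared with infected untreated and noninfected control groups.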

[8] = test system: Canis familiaris; test: Toxicity in mongrel dog infected with Trypanosoma cruzi Y assessed as weight loss at 7 mg/kg, po BID for 90 days started 12 to 22 days postinfection measured after 6 months; format: organism-based, Canis lupus familiaris; parameters: dose 7 mg/kg, route oral; conditions: in vivo, 4383 h; summary of the method: as §2
[9] = test system: Trypanosoma cruzi; test: Antimicrobial activity against Trypanosoma cruzi Y infected in mongrel dog assessed as suppression of microbial proliferation at 12 mg/kg, po BID started 12 to 22 days postinfection measured after 1 day; format: functional, organism-based; parameters: dose 12 mg/kg
Summary of the method: (§3)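 Mongrel dogs, 4 months old, dewormed and vaccinated, were inoculated with 2.0 × 10^3 bloodstream trypomastigotes/kg. Oral b.i.d. (q12h) dosing began 12 to 22 days postinfection, once parasitemia appeared. Dosing ran 90 days at 12 mg/kg and 60 days at 7 mg/kg, with 5 dogs per group. Parasitemia was read by fresh-blood examination of marginal ear vein blood from day 10 of infection until parasites were undetectable.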

[10] = test system: Trypanosoma cruzi; test: Antimicrobial activity against Trypanosoma cruzi Berenice-78 infected in mongrel dog assessed as suppression of microbial proliferation at 12 mg/kg, po BID started 12 to 22 days postinfection measured after 1 day; format: functional, organism-based; parameters: dose 12 mg/kg; summary of the method: as §3
[11] = test system: Trypanosoma cruzi; test: Antimicrobial activity against Trypanosoma cruzi Y infected in mongrel dog assessed as survival of dog at 7 mg/kg, po BID started 12 to 22 days postinfection measured after 1 day; format: functional
Summary of the method: (§4)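 Four-month-old mongrel dogs (five per group) received 2.0 × 10^3 Y or Berenice-78 bloodstream trypomastigotes/kg. Oral dosing began 12–22 days postinfection, when parasitemia was detected by fresh blood examination: 12 mg/kg q12h for 90 days, or 7 mg/kg q12h for 60 days. Ear-vein blood was checked from day 10. Mortality was expressed as the cumulative percentage of dead animals.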

[12] = test system: Trypanosoma cruzi; test: Antimicrobial activity against Trypanosoma cruzi Berenice-78 infected in mongrel dog assessed as survival of dog at 7 mg/kg, po BID started 12 to 22 days postinfection measured after 1 day; format: functional; summary of the method: as §4
[13] = test system: Trypanosoma cruzi; test: Antimicrobial activity against Trypanosoma cruzi Y infected in mongrel dog assessed as parasite level in blood of dog at 12 mg/kg, po BID started 12 to 22 days postinfection measured after 30 days by PCR analysis; format: functional
Summary of the method: (§5)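 Blood PCR for T. cruzi on treated dogs (n = 5 per group) at 1 and 6 months posttreatment. Each reaction took 2 μl blood DNA template in Tris-HCl pH 9.0, 75 mM KCl, 3.5 mM MgCl2 and 0.2 mM dNTPs. Cycling was 95°C 5 min, then 2 cycles annealing at 30°C, 33 cycles at 40°C, and 72°C 5 min. Products were run on 6% polyacrylamide and silver stained. Reported as rate of positive animals.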

[14] = test system: Trypanosoma cruzi; test: Antimicrobial activity against Trypanosoma cruzi Berenice-78 infected in mongrel dog assessed as parasite level in blood of dog at 12 mg/kg, po BID started 12 to 22 days postinfection measured after 30 days by PCR analysis; format: functional
Summary of the method: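 Mongrel dogs (4 months old, five per group) were inoculated with 2.0 × 10^3 Berenice-78 bloodstream trypomastigotes/kg and dosed orally at 12 mg/kg q12h for 90 days, beginning 12–22 days postinfection once parasitemia appeared. Blood was sampled 1 month after treatment. PCR used 2 μl blood DNA, 35 cycles with annealing at 30°C then 40°C, and polyacrylamide gel with silver staining.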

[15] = test system: Trypanosoma cruzi; test: Antimicrobial activity against Trypanosoma cruzi Y infected in mongrel dog assessed as parasite level in blood of dog at 12 mg/kg, po BID started 12 to 22 days postinfection measured after 6 months by PCR analysis; format: functional; summary of the method: as §5
[16] = test system: Trypanosoma cruzi; test: Antimicrobial activity against Trypanosoma cruzi Berenice-78 infected in mongrel dog assessed as parasite level in blood of dog at 12 mg/kg, po BID started 12 to 22 days postinfection measured after 6 months by PCR analysis; format: functional; summary of the method: as §5
[17] = test system: Trypanosoma cruzi; test: Antimicrobial activity against Trypanosoma cruzi Berenice-78 infected in mongrel dog assessed as parasite level in blood of dog at 7 mg/kg, po BID started 12 to 22 days postinfection measured after 30 days by PCR analysis; format: functional; summary of the method: as §5
[18] = test system: Canis familiaris; test: Immunostimulatory activity in mongrel dog infected with Trypanosoma cruzi Y assessed as production of antibody IgG at 7 mg/kg, po BID for 90 days measured up to 30 days by ELISA; format: functional, organism-based; parameters: dose 7 mg/kg; conditions: Canis lupus familiaris
Summary of the method: (§6)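 Serum was taken before inoculation and then monthly until 6 months posttreatment, and stored at −80°C. ELISA plates were coated with alkaline extract of Y-strain parasites grown to exponential phase in LIT medium. Bound total IgG or IgG2 was detected with peroxidase-labeled anti-dog conjugates and read at 490 nm. Cutoff was the mean absorbance of 10 uninfected dogs plus 2 SD.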

[19] = test system: Canis familiaris; test: Immunostimulatory activity in mongrel dog infected with Trypanosoma cruzi Berenice-78 assessed as production of antibody IgG2 at 12 mg/kg, po BID for 90 days measured up to 30 days by ELISA; format: functional, organism-based; parameters: dose 12 mg/kg; conditions: Canis lupus familiaris; summary of the method: as §6
[20] = test system: Canis familiaris; test: Immunostimulatory activity in mongrel dog infected with Trypanosoma cruzi Berenice-78 assessed as production of antibody IgG at 7 mg/kg, po BID for 90 days measured up to 30 days by ELISA; format: functional, organism-based; parameters: dose 7 mg/kg; conditions: Canis lupus familiaris; summary of the method: as §6
[21] = test system: Canis familiaris; test: Immunostimulatory activity in mongrel dog infected with Trypanosoma cruzi Berenice-78 assessed as production of antibody IgG2 at 7 mg/kg, po BID for 90 days measured up to 30 days by ELISA; format: functional, organism-based; parameters: dose 7 mg/kg; conditions: Canis lupus familiaris; summary of the method: as §6
[22] = test system: Trypanosoma cruzi; test: Antitrypanosomal activity against Trypanosoma cruzi Y infected in mongrel dog assessed as reduction in parasite-induced intrafascicular collagen deposition in right atrium at 12 mg/kg, po BID after 180 days; conditions: Cardiac atrium

C[C@@H](c1nc(-c2ccc(C#N)cc2)cs1)[C@](O)(Cn1cncn1)c1ccc(F)cc1F [RAVUCONAZOLE]
Activity [1]: Active | Activity [2]: Active | half-life [3]: 8.8 h | Activity [4]: Active | Activity [5]: Active | half-life [6]: 96 h | Activity [7]: Non-toxic | Activity [8]: Non-toxic | Activity [9]: Non-toxic | Activity [10]: Non-toxic | Activity [11]: 100% | Activity [12]: 100% | Activity [13]: 80% | Activity [14]: 100% | Activity [15]: 60% | Activity [16]: 80% | Activity [17]: 60% | Activity [18]: Active | Activity [19]: Active | Activity [20]: Active | Activity [21]: Active | Activity [22]: Active
